Measurements from the EternaBench riboswitch data.

Test system: MS2 coat protein
Assay: apparent Kd, MS2 coat protein; higher = weaker binding; RNA-MaP array; FMN 200 µM where present
Procedure, shortened: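 Two titrations, one without ligand and one with constant ligand, were run with SNAP-549-labelled MS2 coat protein from 0.7 or 1.5 nM, doubling to 3 µM. The targets were designs transcribed by stalled E. coli RNA polymerase on Illumina sequencing-chip clusters, in 100 mM Tris-HCl pH 7.5, 80 mM KCl, 4 mM MgCl2, BSA, DTT, yeast tRNA and Tween-20. The apparent Kd is the median of filtered per-cluster binding-curve fits, with green signal normalised to red-channel RNA signal and control-cluster median Fmax.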

[1] = designed as: OFF switch for flavin mononucleotide, no ligand
[2] = ligand present: flavin mononucleotide, designed as: OFF switch for flavin mononucleotide
[3] = designed as: ON switch for flavin mononucleotide, no ligand
[4] = ligand present: flavin mononucleotide, designed as: ON switch for flavin mononucleotide

Sequence	apparent Kd [1]	apparent Kd [2]	apparent Kd [3]	apparent Kd [4]
AGGAUGCGUGCAGGAUAUCGAGUCGGGAUGGCUCGCGUGGUGUGCCACAUGAGGAUCACCCAUGUCGAGAAGGGCAGGCGGCGC	535 nM	256 nM	–	–
AGGAUUAAAGGGAAUAACAUGAGGAUCACCCAUGUAUGGGAGAGAAGGCAUAUCGGAGGACGAUAUGAGGAUAUUUAAAAUUUA	–	–	121 nM	38.3 nM
AGGCCGGGAGGAUAUCCAAUAUAUGACAUGAGGAUCACCCAUGUUUCCACUCGUACCUCCGGAGAAGGCCCGGCGA	21.1 nM	19.9 nM	–	–
AGGGUAGUAGGAUAUACAUGAGGAUCACCCAUGUUUCCUUUACGUGACUGGUCCUAGUGUAGAAGGGCUAGCAC	15.8 nM	14.8 nM	–	–
AGGGUGGGCUCAGGAUAUCAGGAAGGGAUGUGGACAUGAGGAUCACCCAUGUACCAGUGUUGUUAUGAGAAGGGAGAUAUUGUA	–	–	16.7 nM	13.5 nM
AGGUAAGACUUAAUUGUGCUGGUGAGAAGGCAAAUGGUUGUGAUUAACAUGAGGAUCACCCAUGUUGAGGAUAUCAUCGGUAUC	–	62.9 nM	–	–
AGGUAAGAGUUAAUUGUGACGGUGAGAAGGCAAUAGGUUGUGAUUAACAUGAGGAUCACCCAUGUUGAGGAUAUCACCACCUAC	14.3 nM	80.8 nM	–	–
AGGUCAACCACAGGAUAUGGCUAGCAUAGCUAGCCAGAAGGGUGGUCAUAUCCAUGUAAAUACAUGAGGAUCACCCAUGUAUCC	–	–	209 nM	79.8 nM
AGGUUGUGAGGAUAUUAGUUAUAUGAAUGGAGGAGUAUGGCUGAGAAGGCACAUGAGGAUCACCCAUGUAGAUC	120 nM	420 nM	–	–
AGUAACAGAGGAUAUACUGUUUUAUGUGUUUGUUGUUUUAAACAUGAGGAUCACCCAUGUAGAAGGCUGAAUAA	20.1 nM	21.2 nM	–	–
AGUAAGAUGCAGAAGGUGUCAGCGAGAGCUGCGACAUGAGGAUCACCCAUGUACCAGUGAGGGUACAAGGAUAUGCAUCUUACA	–	–	243 nM	19.3 nM
AGUACUACAGGAUAUACAUGAGUGAUACUCAUAUCCCUACUACAUGAGGAUCACCCAUGUAGAAGGGUAGUACA	11.7 nM	10.1 nM	–	–
AGUAGAUCAGGAUAUACGUGAAAGGUCAAAGUGUCCAAUCUACAUGAGGAUCACCCAUGUAGAAGGGAUCUACA	15.2 nM	14.6 nM	–	–
AGUCAGAGCAGAGGAUAUAUACAUGAGGAUCACCCAUGUGACUGACUACGCUAGAAAUAGCGUGUAUAGAAGGCUGCUCUGACA	40.2 nM	96.4 nM	–	–
AGUCGGAGCAGAGGAUAUACAUGAGGAUCACCCAUGUAAUAAGAUCAAGCCUGGAAACAGGCAAUGUAGAAGGCUGCUCCGACA	34.2 nM	338 nM	–	–
AGUCGGAGCAGAGGAUAUAUACAUGAGGAUCACCCAUGUAAAGAUCAAAGCUGGAAACAGCAAGUAUAGAAGGCUGCUCCGACA	90.5 nM	271 nM	–	–
AGUCGGCGAGGAUAUACAUGAGGAUCACCCAUGUAUGAUCCUAGACCUGUAGGUCCAUGUAGAAGGCGCUGACA	63.6 nM	29.1 nM	–	–
AGUCGGCGAGGAUAUACAUGAGGAUCACCCAUGUGUGAUCCUAGACCUGUAGGUCCAUGUAGAAGGCGCUGACA	19.6 nM	23.6 nM	–	–
AGUGCCCGAGCAGGAUAUCAAUGGUGGUCUGUACGCUGUAAAUUCAACAUGAGGAUCACCCAUGUUGAGAAGGGUUACGGCGCA	8.86 nM	23.9 nM	–	–
AGUGCUAUGUAGAAGGCAGAUCUGAUUCAGAUCUGAGGAUAUACAUGAGGAUCACCCAUGUUAUGCACCAGCACGAGAGUGCAA	8.2 nM	17.5 nM	–	–
AGUGGGUGUGAUAAAUAGUGGAAGUAGGAUAUGGGCUUACAUGAGGAUCACCCAUGUAUACAGCGCCAGAAGGACUGGACUGUA	–	–	75.3 nM	34.6 nM
AGUGUCAUCGAGAAGGCCUCAACAUGAGGAUCACCCAUGUUGUAAUAUGGGAGGAUAUCGAUGAUACAGCUACGUUUCGUAGCA	–	–	20.7 nM	5.79 nM
AGUGUUUCGUUGUGACCCAUUCACAUGAGGAUCACCCAUGUAGAGGAUAUAGGUCACCACGGUUCCUAGAAGGCUGCAGGUGUG	5.71 nM	7.3 nM	–	–
AGUUAAUAUCGAGGAUAUCUCAUGGAUACAUGAGGAUCACCCAUGUGAAUGGGAGAAGGCGAUAUUAACAGCAUGUUACAUGCA	–	–	32 nM	7.05 nM
AGUUACAAACACAACAUGAGGAUCACCCAUGUACUCUCAUGUAAGGAUAUACAUUCGUAUAGAAAGUAGAAGGUACUAAUUAUG	–	–	515 nM	340 nM
AGUUACAUGAGGAUCACCCAUGUGUAUAGGGCAACCUAUAGACAGGAUAUCCGGCAUGCGGCCUAGGAGAAGGGUCAAAGAAGA	–	–	91.5 nM	429 nM
AGUUAUUCAGGAUAUGGUGUGUUAUACAUGAGGAUCACCCAUGUAGAUCCUGGUUAGGCCUCAGAAGGGAAUGUUC	182 nM	183 nM	–	–
AGUUUCUCCGCAGGAUAUGUGCUCUUUAUCACAUGAGGAUCACCCAUGUCAGCCUACACGGCGAGACAGAAGGGUGGUGAUGCC	–	–	88.6 nM	81.2 nM

Sequence	apparent Kd [1]	apparent Kd [2]	apparent Kd [3]	apparent Kd [4]
AUAAAACAUGAGGAUCACCCAUGUAGAAAUAUGGGAGGAUAUACAAAGACGAAAGUCAAAGUAGAAGGCCUAAAAG	–	–	127 nM	33.5 nM
AUAAACCUAGGAUAUACAUGAGGAUCACCCAUGUAAGGGCAAUGCCCAUGCUCCUCAUGUAGAAGGAGGAGCAG	21.8 nM	25.5 nM	–	–
AUAAAUCAUGUAGGAUAUGCGUGGCGAAGCUAUGCAGAAGGACAUGAGGAUCACCCAUGUCUUUCUGUCUGCGUACAGACAGGA	23.9 nM	115 nM	–	–
AUAAGCUCGUCAGGAUAUACAACAUUGUGUAAGCAGUGUGGUAUGAUCACAUGAGGAUCACCCAUGUAGAAGGGACGAGCUUAU	6.9 nM	44.9 nM	–	–
AUAAUGAGAGGAUAUACAUGAGGAUCACCCAUGUUAUUAUCACGGCGUGCUCCAUUACGUAGAAGGCUCAUUUA	117 nM	35.2 nM	–	–
AUAAUGAGUCAAGGAUAUCCGAGCUGAAUGCUAGGAGAAGGUGACAUGAGGAUCACCCAUGUCUCUCCGAGCAUGGUAUUCUCA	28.6 nM	33.6 nM	–	–
AUAAUGUAAGGAUAUCAGUCGACUAGCUUCGGCUAGUCGACUGAGAAGGUACAUGAGGAUCACCCAUGUGUUUC	37.7 nM	209 nM	–	–
AUAAUGUGAGGAUAUCAGUAGUAUUGCUUCGGCAAUACUACUGAGAAGGCACAUGAGGAUCACCCAUGUGAUCA	1380 nM	32.8 nM	–	–
AUAAUUAUAUAUUUCACAAGAAUCAGAAGGCGUUACAUGAGGAUCACCCAUGUUUUGUAUAGUAACGAGGAUAUGAUAUGGAAA	15.2 nM	14 nM	–	–
AUAAUUUAAGUGAGGAUAUACCUAUGGAAACAUAGGUAGAAGGCACAUGAGGAUCACCCAUGUUUUUACACAAA	17.8 nM	37.9 nM	–	–
AUACAUGAGGAUCACCCAUGUUACUGGGUCUAUAUAGAACGUAGAAGGAUGUAUUGAAGAAGAUCAUAGGAUAUACUUUAUAGU	49.9 nM	38.9 nM	–	–
AUACAUGAGGAUCACCCAUGUUACUUGGUCUUGAUAUUACGUAGAAGGAUGAUAUUAUUAUUAGCAUAGGAUAUACAAUUUGUA	17 nM	12.8 nM	–	–
AUACCACGAGGAUAUCGUCUAUAAUACAUGAGGAUCACCCAUGUUAUAUCUGUAAUGUUUCGAGAAGGCGUGUGUU	18.9 nM	14.6 nM	–	–
AUACGGGCUAACAUGAGGAUCACCCAUGUGUUAUACUUAAUAUAGGAUAUGUUUAUACUUUUUGGGCAGAAGGAUGGCCCGUAU	–	–	53.5 nM	44.9 nM
AUACUCAUGUAAGGAUAUGCAGCCGUUUCGGCUGCAGAAGGUACUAAAAUACAUGAGGAUCACCCAUGUCUCUCGCAUUGCGAG	–	–	753 nM	117 nM
AUACUGAGCGUAAGUUACCUGAACAUGAGGAUCACCCAUGUGGAGGAUAUUGACCUAGCAAAGCUCGAGAAGGCCACUGGGAUG	24.8 nM	19.1 nM	–	–
AUAGGCCUAGGAUAUACAUGAGGAUCACCCAUGUUAAUACUUCAAUCAAGUUAAUAGUGUAGAAGGAGGAAUAA	27.6 nM	32.4 nM	–	–
AUAGUUUUUGAGAAGGCAUUUCUUAAGUGAUCUUACUAGUACAUGAGGAUCACCCAUGUUUUGUAUGAGGAUAUCAGUAGGUUG	33.9 nM	31.7 nM	–	–
AUAUAAAUAUAGGAUAUCGAAUUUAUUAAUUAUCGAGAAGGAUAAACAUGAGGAUCACCCAUGUGGUAUCAUGG	366 nM	336 nM	–	–
AUAUAUAUAUCAGGAUAUGGACAGGCCUGUCCGUAUUGAGACAGUAACAUGAGGAUCACCCAUGUCCAGAAGGGAUCUAUAUAU	40.5 nM	49.4 nM	–	–
AUAUCAAGCAAGGAUAUGCAAAUGGUUAUUUAUGCAGAAGGUGCGACAUGAGGAUCACCCAUGUUUCUGGGUUU	87.7 nM	134 nM	–	–
AUAUCUUGUCGAGGAUAUGUUGUAUUGAUCUGAAAACAUGAGGAUCACCCAUGUAUACGGUGGGAACAGAAGGUGGAUGUAGAA	318 nM	356 nM	–	–
AUAUGAUAGAUAGGAUAUACUGAGGUUGAAUGGGUAGAAGGAUCGAUAGGGAAGACUACAUGAGGAUCACCCAUGUUGUGUAUU	–	–	151 nM	81.6 nM
AUAUGGAAUACAGGAUAUGUAAGUUUUAAGUGUAUUGGUUAUUACUUAACAACAGAAGGGUAUUACAUGAGGAUCACCCAUGUA	–	–	12.8 nM	10 nM
AUAUGUUAUUAGGAUAUUAAUGCGCGGUCGCAUUAAGAAGGAGUGACAUGAGGAUCACCCAUGUACCACGCUCA	24.3 nM	23.3 nM	–	–
AUAUUAUUGAUCCAUUUUUUCAACAUGAGGAUCACCCAUGUGCAGGAUAUCGUGUGUUUUAUAAACGAGAAGGGCAAAUUCAUU	82.6 nM	218 nM	–	–
AUAUUGUGAGGAUAUGAACUUAGUAUCGAAAGAUACUAACUUCAGAAGGCACAUGAGGAUCACCCAUGUUUCUC	72.3 nM	689 nM	–	–
